Reference: the RNAGym collection of RNA variant scans (doi:10.1126/science.aae0568)
Fewer inactive variants are shown than the library holds.

B1: tRNA (parent)
chain: GUUCCGUUGGCGUAAUGGUAACGCGUCUCCCUCCUAAGGAGAAGACUGCGGGUUCGAGUCCCGUACGGAACG

Variants of: B1
Assay: yeast fitness relative to wild type (ratio to wild type); higher = fitter; tRNA-Arg(CCU), competitive growth, 37 C, YPD
In short: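 For this measurement, the tRNA-Arg(CCU) gene was varied by chemical synthesis at a 3% per-site mutation rate across 69 sites, and each variant was placed at the native genomic locus in Saccharomyces cerevisiae. The pooled strains went through a 24-hour competition in YPD at 37°C in six parallel replicates, with amplicons from start and end populations read by 100-nucleotide paired-end sequencing. Darwinian fitness relative to wild type followed from the change in each genotype's frequency. Genotypes needed ≥ 100 starting reads, and estimates < 0.5 were set to 0.5.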

Going from A15U G25A C27A C33U to A15U G25C G67A, the yeast fitness falls from 0.512 to no more than 0.5.

Going from A15U G38A C46G G56C to A15U G38C, the yeast fitness rises from no more than 0.5 to 0.699.

Going from A15U G38C G39A A43C C60G to A15U G38C G39A A43C C60G A65C, the yeast fitness falls from 0.569 to 0.559.

A15U G38C G39A A43C C61U and A15U G38C G50C C60U cannot be ordered by yeast fitness: no more than 0.5 for the first, no more than 0.5 for the second.

Compared with A15U G39A A57U C62G, A15U G39C A42C A65C is lower in yeast fitness: 0.502 for the first, no more than 0.5 for the second.

First: A15U G41C
Second: A15U G41C G56C
The yeast fitness of the first is higher: 0.784 for the first, no more than 0.5 for the second.

Going from A15U G48A to A15U G51A, the yeast fitness falls from 0.763 to 0.722.

Compared with A15U G51C, A15U G52A is higher in yeast fitness: 0.555 for the first, 0.606 for the second.

Going from A15U G52A C61G to A15U G52C, the yeast fitness falls from 0.596 to no more than 0.5.

Compared with A15U G56A, A15U G56A C61G C66U is lower in yeast fitness: 0.727 for the first, no more than 0.5 for the second.

Compared with A15U G56C G67U, A15U G58C A70U is higher in yeast fitness: no more than 0.5 for the first, 0.643 for the second.

First: A15U G58C C66U
Second: A15U G63A
The yeast fitness of the first is lower: 0.631 for the first, 0.675 for the second.

First: A15U G67A
Second: A15U G67C
The yeast fitness of the first is lower: 0.654 for the first, 0.657 for the second.

First: A15U G68C
Second: A15U U16A
The yeast fitness of the first is lower: 0.671 for the first, 0.705 for the second.

Compared with A15U U16A A21C C33G, A15U U16A C22G C60U is lower in yeast fitness: 0.558 for the first, no more than 0.5 for the second.

First: A15U U16A C27G
Second: A15U U16A G18A C60U
The yeast fitness of the first is higher: 0.59 for the first, no more than 0.5 for the second.

First: A15U U16C
Second: A15U U16G C55A A57C U59C A65G
The yeast fitness of the first is higher: 0.893 for the first, no more than 0.5 for the second.

Compared with A15U U19A A20G A40U A43U, A15U U19A A20G A40U A43U C60G C62U is lower in yeast fitness: 0.542 for the first, 0.518 for the second.

A15U U19A A20G G41A C60G A65G and A15U U19A C24A C34U A40C cannot be ordered by yeast fitness: no more than 0.5 for the first, no more than 0.5 for the second.

A15U U19A G41C C55G C66G and A15U U19C U47C A65G G68C cannot be ordered by yeast fitness: no more than 0.5 for the first, no more than 0.5 for the second.

First: A15U U19G C27A U28A
Second: A15U U26A A37G U64A
The yeast fitness of the first is higher: 0.578 for the first, no more than 0.5 for the second.

Going from A15U U26A C29G G50A C61G G63C to A15U U26A C31A, the yeast fitness falls from 0.57 to no more than 0.5.

A15U U26A C31A G67U and A15U U26A C55A A70C cannot be ordered by yeast fitness: no more than 0.5 for the first, no more than 0.5 for the second.

Going from A15U U28A G68C to A15U U28C, the yeast fitness rises from no more than 0.5 to 0.772.

A15U U32A C33G U53A and A15U U32A G44A A65C cannot be ordered by yeast fitness: no more than 0.5 for the first, no more than 0.5 for the second.

A15U U32A G50A G51A G56C C61G C62U and A15U U32G G44A G50A U54A cannot be ordered by yeast fitness: no more than 0.5 for the first, no more than 0.5 for the second.

Going from A15U U35A A43U C46U to A15U U35A G50C A65C, the yeast fitness falls from 0.695 to no more than 0.5.

Compared with A15U U47A A57U, A15U U47A G63A is lower in yeast fitness: 0.719 for the first, no more than 0.5 for the second.

A15U U47G A57C and A15U U53A C62A cannot be ordered by yeast fitness: no more than 0.5 for the first, no more than 0.5 for the second.

Going from A15U U53C to A15U U53G, the yeast fitness falls from 0.71 to 0.539.

Going from A15U U54A to A15U U59C C62A, the yeast fitness falls from 0.53 to no more than 0.5.

Compared with A15U U64A, A15U U64C A65G is lower in yeast fitness: 0.709 for the first, 0.528 for the second.

U16A A20G C27U G41C C55U A69U and U16A A20G C29G C30U A40U A70G cannot be ordered by yeast fitness: no more than 0.5 for the first, no more than 0.5 for the second.

First: U16A A20G C34U G56C
Second: U16A A20U C24G C31A C33G C61A G67C
The yeast fitness of the first is higher: 0.509 for the first, no more than 0.5 for the second.

U16A A20U C24G C33G C61A and U16A A20U U35C G39C A42C G48A cannot be ordered by yeast fitness: no more than 0.5 for the first, no more than 0.5 for the second.

Compared with U16A A21C A45U C60U G67C, U16A A21G C27G C46U is higher in yeast fitness: no more than 0.5 for the first, 0.566 for the second.

U16A A21G C27G G68C and U16A A21G C34A C49G C62U cannot be ordered by yeast fitness: no more than 0.5 for the first, no more than 0.5 for the second.

First: U16A A21G C34U
Second: U16A A21U A42U
The yeast fitness of the first is lower: no more than 0.5 for the first, 0.591 for the second.

U16A A21U C24A G52A and U16A A21U G23C U47C cannot be ordered by yeast fitness: no more than 0.5 for the first, no more than 0.5 for the second.

Compared with U16A A36U, U16A A36U C46A is lower in yeast fitness: 0.552 for the first, no more than 0.5 for the second.

First: U16A A37C C55U
Second: U16A A37G
The yeast fitness of the first is lower: no more than 0.5 for the first, 0.79 for the second.

Compared with U16A A37G C62U, U16A A37G G44A A69U is lower in yeast fitness: 0.543 for the first, no more than 0.5 for the second.

Going from U16A A37U to U16A A37U G56A C62A A69G, the yeast fitness falls from 0.739 to no more than 0.5.

Compared with U16A A40G, U16A A42C is lower in yeast fitness: 0.913 for the first, 0.854 for the second.

Going from U16A A43C to U16A A43U C62G C66A A69C, the yeast fitness falls from 0.906 to no more than 0.5.

First: U16A A57U A69U
Second: U16A A57U C66U
The yeast fitness of the first is lower: 0.526 for the first, 0.528 for the second.

First: U16A A65G
Second: U16A A69C
The yeast fitness of the first is lower: 0.933 for the first, 0.969 for the second.

Going from U16A A69G to U16A A70C, the yeast fitness rises from 0.853 to 0.897.

Going from U16A A70U to U16A C22A, the yeast fitness falls from 1.03 to 0.941.

Compared with U16A C22G, U16A C22G C61U A65G is lower in yeast fitness: 0.989 for the first, no more than 0.5 for the second.

Going from U16A C22U to U16A C22U G48A, the yeast fitness falls from 0.773 to 0.631.

U16A C22U U26C G67A and U16A C22U U26C U54G A65G C66A cannot be ordered by yeast fitness: no more than 0.5 for the first, no more than 0.5 for the second.

Going from U16A C24G A43C to U16A C24G C46U G50C C55U A57U C62G A70U, the yeast fitness falls from 0.512 to no more than 0.5.

U16A C24G C49G U53C and U16A C24G G51A cannot be ordered by yeast fitness: no more than 0.5 for the first, no more than 0.5 for the second.

Going from U16A C24U to U16A C24U C29A, the yeast fitness falls from 1.06 to 0.57.

Going from U16A C24U C34A to U16A C24U C34A A65G, the yeast fitness rises from 0.656 to 0.716.

U16A C24U C34A A65G G67A and U16A C24U C61G A65G cannot be ordered by yeast fitness: no more than 0.5 for the first, no more than 0.5 for the second.

Going from U16A C24U C62U to U16A C24U G44C C61U C66U, the yeast fitness falls from 0.692 to no more than 0.5.

First: U16A C27G
Second: U16A C27G A36U
The yeast fitness of the first is higher: 0.548 for the first, no more than 0.5 for the second.

First: U16A C27G A42U U53C
Second: U16A C27G A65C
The yeast fitness of the first is lower: no more than 0.5 for the first, 0.585 for the second.

Compared with U16A C27G C46G G67A, U16A C27U G38A is lower in yeast fitness: 0.505 for the first, no more than 0.5 for the second.

U16A C29G C30U A40U and U16A C29G C30U A40U A70G cannot be ordered by yeast fitness: no more than 0.5 for the first, no more than 0.5 for the second.

First: U16A C29G C31G C62U A69C
Second: U16A C29U
The yeast fitness of the first is lower: no more than 0.5 for the first, 0.775 for the second.

Compared with U16A C30A A42C, U16A C30G A37C is lower in yeast fitness: 0.558 for the first, no more than 0.5 for the second.

U16A C30G A57U and U16A C30G C34G A42U C66U cannot be ordered by yeast fitness: no more than 0.5 for the first, no more than 0.5 for the second.

U16A C30G C34G A42U G52A A57C A65G and U16A C30G G44C A65C cannot be ordered by yeast fitness: no more than 0.5 for the first, no more than 0.5 for the second.

Compared with U16A C31A A69U, U16A C31A C33G G38A C66U is lower in yeast fitness: 0.62 for the first, no more than 0.5 for the second.

First: U16A C31A G51A
Second: U16A C31A G67U
The yeast fitness of the first is higher: 0.552 for the first, no more than 0.5 for the second.

U16A C33A C34A and U16A C33A C34A C62A cannot be ordered by yeast fitness: no more than 0.5 for the first, no more than 0.5 for the second.

Compared with U16A C33G C49A, U16A C33U A45G C49A U53A is lower in yeast fitness: 0.537 for the first, no more than 0.5 for the second.

U16A C34A A36C A37G G56C C66A and U16A C34A A40U cannot be ordered by yeast fitness: no more than 0.5 for the first, no more than 0.5 for the second.

First: U16A C34A A40U G44A
Second: U16A C34A U64C
The yeast fitness of the first is lower: no more than 0.5 for the first, 0.513 for the second.

Compared with U16A C34G U47A G52C, U16A C34U is higher in yeast fitness: no more than 0.5 for the first, 0.663 for the second.

Compared with U16A C34U U54C, U16A C46G is higher in yeast fitness: no more than 0.5 for the first, 0.951 for the second.

Going from U16A C46U G51C to U16A C49U, the yeast fitness rises from 0.769 to 0.946.

Going from U16A C49U A69U to U16A C49U G52A C60A, the yeast fitness falls from 0.647 to no more than 0.5.

Going from U16A C49U G67A to U16A C55A, the yeast fitness rises from 0.67 to 0.699.

U16A C55G C61U and U16A C55U U59A A65C cannot be ordered by yeast fitness: no more than 0.5 for the first, no more than 0.5 for the second.

First: U16A C60A C62U
Second: U16A C60A G67C
The yeast fitness of the first is higher: 0.609 for the first, no more than 0.5 for the second.

U16A C60G C61G G68C and U16A C60G G67A cannot be ordered by yeast fitness: no more than 0.5 for the first, no more than 0.5 for the second.

Compared with U16A C60U, U16A C61A C66U A69C is lower in yeast fitness: 0.805 for the first, 0.697 for the second.

First: U16A C62A
Second: U16A C62U A69G
The yeast fitness of the first is lower: 0.786 for the first, 0.922 for the second.

Going from U16A G17A A20G C22G C61U G68C to U16A G17A C22G C61U, the yeast fitness falls from 0.559 to no more than 0.5.

Variant U16A G17A C34U C66U A70U has a yeast fitness of no more than 0.5.
